Assay results as given in article PMC5900965 (Clinical Pharmacology in Drug Development, 2017).
Several values for one entry are separate records, joined by “and”; a condition that tells them apart may be missing. Identical values can stand only once.

What was measured:
CYP2B6 = molecular target: T1, CYP2B6 (Homo sapiens, UniProt P20813); assay: Reversible inhibition of CYP2B6 in pooled human liver microsomes; assay type: in vitro ADME
T1 sequence (P20813 1-491): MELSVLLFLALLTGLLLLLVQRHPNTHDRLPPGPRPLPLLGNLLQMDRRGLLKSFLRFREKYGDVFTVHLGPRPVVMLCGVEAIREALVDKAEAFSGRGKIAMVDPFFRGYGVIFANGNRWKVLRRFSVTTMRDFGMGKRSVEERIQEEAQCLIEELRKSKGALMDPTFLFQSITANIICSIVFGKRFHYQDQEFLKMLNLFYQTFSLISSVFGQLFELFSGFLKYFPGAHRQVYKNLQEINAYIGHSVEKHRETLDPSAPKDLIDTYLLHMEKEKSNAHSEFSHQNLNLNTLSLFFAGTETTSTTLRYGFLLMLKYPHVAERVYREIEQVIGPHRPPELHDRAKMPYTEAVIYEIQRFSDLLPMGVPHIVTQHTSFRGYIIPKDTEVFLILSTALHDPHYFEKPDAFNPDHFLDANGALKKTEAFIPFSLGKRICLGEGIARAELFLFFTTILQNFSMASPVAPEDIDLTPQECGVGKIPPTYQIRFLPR

[1] = at 0.76 mg/mL microsomal protein; ref data on file; cited from earlier work
CYP3A4 = assay: Induction of CYP3A4 enzyme activity in cryopreserved human hepatocytes; assay type: in vitro ADME; conditions: 72 hours, positive defined as ≥2‐fold
In short: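 Cryopreserved human hepatocytes from several lots, in collagen-coated wells, were exposed for 72 h to test compound (0.5–100 or 0.5–60 μM), vehicle, or rifampin (25 or 10 μM). After washing, testosterone (250 μM) or midazolam (30 μM) was added. 6β-Hydroxytestosterone was measured by HPLC-UV and 1′-hydroxymidazolam by LC-MS/MS. A ≥2-fold rise counted as positive. EC50 and Emax were fitted to the concentration–fold-induction curves.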

CYP2C19 = CYP2C19 (Homo sapiens, UniProt P33261); assay: Reversible inhibition of CYP2C19 in pooled human liver microsomes; assay type: in vitro ADME
CYP3A4/5 = assay: Time-dependent inhibition of CYP3A in pooled human liver microsomes; assay type: in vitro ADME
CYP3A4 mRNA = assay: Induction of CYP3A mRNA in cryopreserved human hepatocytes; assay type: in vitro ADME; conditions: for Estimated Emax (Fold Induction): highest fold induction observed
CYP1A2 [2] = assay type: in vitro ADME; conditions: human hepatocytes, 72 hours; data not shown
[3] = Clinical plasma exposure after oral PF-04171327; assay type: in vivo, human; conditions: 25‐mg steady‐state administration of PF‐04171327
CYP2C9 = CYP2C9 (Homo sapiens, UniProt P11712); assay: Reversible inhibition of CYP2C9 in pooled human liver microsomes; assay type: in vitro ADME
[4] = cited from earlier work
CYP3A [5] = molecular target: T2, CYP3A (Homo sapiens, UniProt P08684); assay: Reversible inhibition of CYP3A in pooled human liver microsomes; assay type: in vitro ADME
[6] = test system: CYP2C8, CYP2C9, CYP2D6 and CYP3A (range over these CYPs); assay: Reversible CYP inhibition panel in human liver microsomes; assay type: in vitro ADME; conditions: pooled human liver microsomes
CYP2C8 = molecular target: T3, CYP2C8 (Homo sapiens, UniProt P10632); assay: Reversible inhibition of CYP2C8 in pooled human liver microsomes; assay type: in vitro ADME
T3 sequence (P10632 1-490): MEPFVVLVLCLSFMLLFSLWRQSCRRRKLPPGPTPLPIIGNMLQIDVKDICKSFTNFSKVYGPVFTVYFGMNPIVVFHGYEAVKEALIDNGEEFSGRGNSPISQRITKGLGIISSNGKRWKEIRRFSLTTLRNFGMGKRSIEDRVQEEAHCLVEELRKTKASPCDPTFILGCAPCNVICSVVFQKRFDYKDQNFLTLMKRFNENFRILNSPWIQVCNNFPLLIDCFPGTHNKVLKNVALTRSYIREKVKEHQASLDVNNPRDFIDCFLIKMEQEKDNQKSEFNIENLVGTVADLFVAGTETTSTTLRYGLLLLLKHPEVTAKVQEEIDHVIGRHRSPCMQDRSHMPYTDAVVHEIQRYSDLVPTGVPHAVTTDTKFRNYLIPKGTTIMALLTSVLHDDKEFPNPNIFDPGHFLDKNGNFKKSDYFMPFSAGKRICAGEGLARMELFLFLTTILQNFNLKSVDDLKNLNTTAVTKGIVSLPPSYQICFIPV

CYP2D6 [7] = molecular target: T4, CYP2D6 (Homo sapiens, UniProt P10635); assay: Reversible inhibition of CYP2D6 in pooled human liver microsomes; assay type: in vitro ADME
CYP1A2 [8] = molecular target: T5, CYP1A2 (Homo sapiens, UniProt P05177); assay: biochemical; assay type: in vitro ADME
T5 sequence (P05177 1-516): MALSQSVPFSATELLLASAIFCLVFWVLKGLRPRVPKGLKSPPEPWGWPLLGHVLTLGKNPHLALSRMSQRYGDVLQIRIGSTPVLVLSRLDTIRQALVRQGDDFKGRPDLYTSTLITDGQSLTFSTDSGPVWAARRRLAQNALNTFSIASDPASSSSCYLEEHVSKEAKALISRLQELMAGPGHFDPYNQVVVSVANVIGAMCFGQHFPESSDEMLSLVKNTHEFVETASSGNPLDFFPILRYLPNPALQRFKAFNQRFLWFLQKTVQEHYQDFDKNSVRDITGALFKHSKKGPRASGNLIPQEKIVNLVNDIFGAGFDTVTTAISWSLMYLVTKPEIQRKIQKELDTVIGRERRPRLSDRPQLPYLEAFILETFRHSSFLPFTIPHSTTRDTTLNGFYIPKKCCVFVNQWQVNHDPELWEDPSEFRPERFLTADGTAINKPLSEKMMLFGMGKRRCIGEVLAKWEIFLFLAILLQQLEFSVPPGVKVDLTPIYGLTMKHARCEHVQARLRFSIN

CYP2D6 [9] = molecular target: T4, CYP2D6; assay: Time-dependent inhibition of CYP2D6 in pooled human liver microsomes; assay type: in vitro ADME
[10] = 10 and 25 mg; patients with RA; week 8; cited from earlier work
[11] = Phase 1 study safety and tolerability; assay type: in vivo, human
CYP3A [12] = molecular target: T2, CYP3A; assay: clinical; conditions: in vivo; for Tmax: Tmax of midazolam, median (range)

T4 sequence (P10635 whole entry): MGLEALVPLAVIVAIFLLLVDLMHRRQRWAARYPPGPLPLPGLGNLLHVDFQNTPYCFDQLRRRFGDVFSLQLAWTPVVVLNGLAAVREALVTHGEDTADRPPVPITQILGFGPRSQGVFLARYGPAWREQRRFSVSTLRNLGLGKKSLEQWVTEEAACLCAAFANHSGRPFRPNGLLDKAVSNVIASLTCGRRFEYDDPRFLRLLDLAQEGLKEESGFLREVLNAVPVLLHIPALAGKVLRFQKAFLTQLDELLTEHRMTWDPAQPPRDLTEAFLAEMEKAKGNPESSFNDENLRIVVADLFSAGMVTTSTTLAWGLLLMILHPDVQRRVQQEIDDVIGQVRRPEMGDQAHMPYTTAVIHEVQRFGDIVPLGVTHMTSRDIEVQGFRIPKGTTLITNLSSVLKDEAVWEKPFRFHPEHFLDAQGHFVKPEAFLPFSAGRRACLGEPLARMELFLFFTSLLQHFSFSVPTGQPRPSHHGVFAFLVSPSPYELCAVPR
T2 sequence (P08684 2-503): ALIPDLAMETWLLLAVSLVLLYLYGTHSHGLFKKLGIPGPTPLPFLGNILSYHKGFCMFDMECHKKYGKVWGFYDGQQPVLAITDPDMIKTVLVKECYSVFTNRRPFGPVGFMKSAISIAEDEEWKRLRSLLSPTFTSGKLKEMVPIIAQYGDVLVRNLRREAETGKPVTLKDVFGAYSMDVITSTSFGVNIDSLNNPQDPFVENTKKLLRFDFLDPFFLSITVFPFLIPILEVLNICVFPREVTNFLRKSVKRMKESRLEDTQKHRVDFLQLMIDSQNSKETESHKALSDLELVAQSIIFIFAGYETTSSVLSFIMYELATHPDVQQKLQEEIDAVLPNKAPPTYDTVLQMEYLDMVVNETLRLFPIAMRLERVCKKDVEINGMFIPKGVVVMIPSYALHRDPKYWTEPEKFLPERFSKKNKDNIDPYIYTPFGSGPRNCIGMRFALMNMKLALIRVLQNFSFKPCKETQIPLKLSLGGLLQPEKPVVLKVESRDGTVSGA
Chain of CYP2C19 (P33261 whole entry): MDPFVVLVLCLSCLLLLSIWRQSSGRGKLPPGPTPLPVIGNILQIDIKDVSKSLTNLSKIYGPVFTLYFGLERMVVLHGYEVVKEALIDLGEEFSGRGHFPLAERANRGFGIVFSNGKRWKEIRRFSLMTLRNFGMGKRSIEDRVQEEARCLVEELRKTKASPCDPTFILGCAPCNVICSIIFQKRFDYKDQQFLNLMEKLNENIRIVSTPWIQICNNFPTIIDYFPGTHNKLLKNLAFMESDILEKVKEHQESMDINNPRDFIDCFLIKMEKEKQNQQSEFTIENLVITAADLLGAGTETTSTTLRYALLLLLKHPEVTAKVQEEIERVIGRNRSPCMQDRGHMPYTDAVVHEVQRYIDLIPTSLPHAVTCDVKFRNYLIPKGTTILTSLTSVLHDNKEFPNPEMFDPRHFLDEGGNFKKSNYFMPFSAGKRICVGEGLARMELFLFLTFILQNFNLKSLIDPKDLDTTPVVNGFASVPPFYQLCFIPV
Chain of CYP2C9 (P11712 whole entry): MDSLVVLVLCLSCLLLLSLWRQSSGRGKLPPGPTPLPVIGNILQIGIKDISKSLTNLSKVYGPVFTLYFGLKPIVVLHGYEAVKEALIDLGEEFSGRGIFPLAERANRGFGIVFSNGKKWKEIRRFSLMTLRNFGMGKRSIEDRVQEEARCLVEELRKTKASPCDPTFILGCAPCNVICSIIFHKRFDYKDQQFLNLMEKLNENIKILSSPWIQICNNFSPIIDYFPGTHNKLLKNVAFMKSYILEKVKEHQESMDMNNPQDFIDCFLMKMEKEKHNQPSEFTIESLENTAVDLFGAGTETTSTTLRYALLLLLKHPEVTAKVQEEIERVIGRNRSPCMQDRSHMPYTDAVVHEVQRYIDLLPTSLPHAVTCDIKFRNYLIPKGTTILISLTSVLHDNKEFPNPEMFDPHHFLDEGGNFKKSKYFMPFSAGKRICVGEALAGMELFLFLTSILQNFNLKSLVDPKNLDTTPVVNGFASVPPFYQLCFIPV

Cc1ncccc1NC(=O)c1ccc2c(c1)CC[C@@H]1C[C@@](O)(C(F)(F)F)CC[C@@]21Cc1ccccc1 [PF‐00251802, dagrocorat]
IC50 (CYP2B6): > 30000 nM | Fraction unbound in microsomes [1]: approximately 0.22 | Induction of CYP3A4 enzyme activity (CYP3A4): not observed | IC50 (CYP2C19): > 30000 nM | Concentrations at which time‐dependent inhibition of CYP3A was shown (CYP3A4/5; midazolam as marker substrate): ≥ 80 nM | kinact/KI (CYP3A4/5; midazolam, slope of kobs versus [I] curve): 1200 M⁻¹ s⁻¹ | Estimated Emax (Fold Induction) (CYP3A4 mRNA; Lot 1, expt 1): 13 Fold Induction | Estimated Emax (Fold Induction) (CYP3A4 mRNA; Lot 1, expt 2): 4.7 Fold Induction | Estimated Emax (Fold Induction) (CYP3A4 mRNA; Lot 2, expt 1): 40 Fold Induction | Estimated Emax (Fold Induction) (CYP3A4 mRNA; Lot 2, expt 2): 22 Fold Induction | Induction of CYP3A4 mRNA (CYP3A4 mRNA; all lots tested, positive defined as ≥4‐fold induction based on mRNA): Induction of CYP3A4 mRNA was observed | Induction of CYP1A2 enzyme activity (CYP1A2 [2]): No induction | Unbound Cmax [3]: approximately 2.1 ng/mL and ~4.2 nM | IC50 (CYP2C9): 1800 nM | Estimated total Cmax ([4]; 25‐mg steady‐state administration of PF‐04171327, ref Miyoshi et al 11, Weatherley et al 22, unpublished data): approximately 300 ng/mL | Time to achieve apparent steady‐state concentrations ([4]; multiple‐dose study of PF‐04171327 in healthy volunteers): 12 days | Cmax ([4]; read-out: Estimated total Cmax, 25‐mg steady‐state administration of PF‐04171327, ref Miyoshi et al 11, Weatherley et al 22, unpublished data): ~610 nM | IC50 (CYP3A [5]; probe felodipine (oxidation)): 1300 nM | IC50 (CYP3A [5]; probe midazolam (1′-hydroxylation)): 4600 nM | IC50 (CYP3A [5]; probe testosterone (6β-hydroxylation)): 1000 nM | IC50 [6]: 480 to 4600 nM | IC50 (CYP2C8): 480 nM | IC50 (CYP2D6 [7]): 570 nM | IC50 (CYP1A2 [8]): > 30000 nM | Ki (CYP2D6 [9]): 570 nM | kinact/KI (CYP2D6 [9]; dextromethorphan): 367 M⁻¹ s⁻¹ | Concentrations at which time‐dependent inhibition of CYP2D6 was shown (CYP2D6 [9]; dextromethorphan as probe substrate): ≥ 600 nM

Cc1ncccc1NC(=O)c1ccc2c(c1)CC[C@@H]1C[C@@](OP(=O)(O)O)(C(F)(F)F)CC[C@@]21Cc1ccccc1 [PF‐04171327, fosdagrocorat]
Efficacy in improving signs and symptoms of RA [10]: superior efficacy relative to placebo and comparable efficacy relative to prednisone | Detection in systemic circulation ([4]; single or multiple ascending‐dose phase 1 studies, lower limit of quantification 0.5 ng/mL, ref Pfizer, unpublished data): not detected | SAEs or deaths ([11]; coadministration of PF‐04171327 and midazolam): No SAEs or deaths were reported

Cc1ncc2n1-c1ccc(Cl)cc1C(c1ccccc1F)=NC2 [Midazolam, midazolam]
AUC(0-inf) (CYP3A [12]): 20.3 ng·h/mL | AUC(0-t) (CYP3A [12]): 19.8 ng·h/mL | Cmax (CYP3A [12]): 7.2 ng/mL | half-life (CYP3A [12]): 3.34 h | Tmax (CYP3A [12]): ~0.5 h | AUC(0-inf) (CYP3A [12]; po, 2 mg): 21.2 ng·h/mL | AUC(0-t) (CYP3A [12]; po, 2 mg): 20.5 ng·h/mL | Cmax (CYP3A [12]; po, 2 mg): 8.03 ng/mL | half-life (CYP3A [12]; po, 2 mg): 3.87 h | Tmax (CYP3A [12]; po, 2 mg): ~0.5 h | Treatment‐emergent AEs ([11]; midazolam 2 mg only, 12 healthy volunteers): No TEAEs were reported
